Results on 20 compounds are retold here after ChEMBL document CHEMBL1156843, “3,5-Bis(benzylidene)-1-[4-2-(morpholin-4-yl)ethoxyphenylcarbonyl]-4-piperidone hydrochloride: a lead tumor-specific cytotoxin which induces apoptosis and autophagy” (Bioorg Med Chem Lett, 2010).

A value given as a limit tells only on which side of the number the result lay.

By CC50 is commonly meant the concentration at which the toxic effect on the cells reaches its halfway point.

The subject of series [1] is HL-60. The series is described as follows: Selectivity index, ratio of CC50 for human normal cells to CC50 for human HL60 cells. It counts as functional. Summed up: (§1)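 Ratio of the mean CC50 over three normal human lines (HGF gingival fibroblasts, HPC pulp cells, HPLF periodontal ligament fibroblasts) to the CC50 for the given tumor line. Each CC50 is the mean of two independent determinations.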

Series [2] can be described thus: Cytotoxicity against human HGF cells. It counts as cell-based.
For series [3], the system named is HSC-4. The series is described as follows: Selectivity index, ratio of CC50 for human normal cells to CC50 for human HSC4 cells. It counts as functional. Summed up: as §1
Series [4] concerns HSC-2. Briefly: Cytotoxicity against human HSC2 cells. The series is classed as functional. The procedure, abridged:
(§2)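 Each value is the mean of two independent determinations.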

In series [5] the test system is HL-60. Briefly: Cytotoxicity against human HL60 cells. The series is classed as functional. Summed up:
as §2

Series [6] deals with HSC-4. Briefly: Cytotoxicity against human HSC4 cells. The series is classed as functional. Summed up: as §2
Series [7] in a line: Cytotoxicity against human HPC cells. It counts as cell-based.
Series [8] is described as follows: Cytotoxicity against human HPLF cells. It counts as cell-based.
The test system of series [9] is HSC-2. Briefly: Selectivity index, ratio of CC50 for human normal cells to CC50 for human HSC2 cells. It counts as functional. Summed up:
as §1

For the compound `CC[N+](C)(CC)CCOc1ccc(C(=O)N2C/C(=C\c3ccc([N+](=O)[O-])cc3)C(=O)/C(=C/c3ccc([N+](=O)[O-])cc3)C2)cc1.[I-]`, the “Selectivity Index” value in series [1] was determined as 2.7; in series [3], 1.3; in [9] it was 1.2. For the same compound, the CC50 turned out to be 93 µM in series [2]; 67 µM in series [4]; 29 µM in [5]; 61 µM in series [6]; 130 µM in series [7]; 13 µM in series [8].
For `Cl.O=C1/C(=C/c2ccc(Cl)cc2)CN(C(=O)c2ccc(OCCN3CCCCC3)cc2)C/C1=C\c1ccc(Cl)cc1`, the “Selectivity Index” value in series [1] is listed as greater than 6; in series [3], greater than 7.9; in [9] it was greater than 3.5. For the same compound, the CC50 is greater than 400 µM in series [2], greater than 400 µM in [7] and 340 µM in series [8].
Regarding `CCN(CC)CCOc1ccc(C(=O)N2C/C(=C\c3ccc([N+](=O)[O-])cc3)C(=O)/C(=C/c3ccc([N+](=O)[O-])cc3)C2)cc1.Cl`, the figures for the “Selectivity Index” value in series [1], in series [3] and in series [9] were 20, 4.6 and 5.2, respectively. The CC50 amounted to 5 µM in series [2], 4.5 µM in [7] and 5.9 µM in [8].
For the compound `Cc1ccc(/C=C2\CN(C(=O)c3ccc(OCCN(C)C)cc3)C/C(=C\c3ccc(C)cc3)C2=O)cc1.Cl`, the “Selectivity Index” value in series [1] turned out to be 7.3; in series [3], 3; in series [9], 4.4. Further, the CC50 amounted to 7.9 µM in [2]; 1.4 µM in series [4]; 0.85 µM in series [5]; 2.1 µM in series [6]; 7.2 µM in series [7]; 3.4 µM in series [8].
`CC[N+](C)(CC)CCOc1ccc(C(=O)N2C/C(=C\c3ccccc3)C(=O)/C(=C/c3ccccc3)C2)cc1.[I-]`: the entries for the “Selectivity Index” value in series [1], in series [3] and in series [9] were 1.7, 1.7 and 1.1, respectively. Moreover, the CC50 stood at 160 µM in series [2]; 130 µM in series [4]; 82 µM in series [5]; 82 µM in series [6]; 170 µM in series [7]; 79 µM in series [8].
For the compound `CCN(CC)CCOc1ccc(C(=O)N2C/C(=C\c3ccc(C)cc3)C(=O)/C(=C/c3ccc(C)cc3)C2)cc1.Cl`, the “Selectivity Index” value in [1] was 7.3; in series [3] it was 2.5; in series [9], 2.6. Further, the CC50 in [2] was 3.6 µM; in series [7], 9.3 µM; in series [8], 4.6 µM.
For `CC[N+](C)(CC)CCOc1ccc(C(=O)N2C/C(=C\c3ccc(Cl)cc3)C(=O)/C(=C/c3ccc(Cl)cc3)C2)cc1.[I-]`, the “Selectivity Index” value is greater than 4.2 in series [1], greater than 1.2 in [3] and 0.7 in series [9]. Further, the CC50 was greater than 400 µM in series [2]; greater than 400 µM in series [4]; 64 µM in [5]; 220 µM in series [6]; greater than 400 µM in [7]; 9.4 µM in [8].
Turning to `Cl.O=C1/C(=C/c2ccc([N+](=O)[O-])cc2)CN(C(=O)c2ccc(OCCN3CCCCC3)cc2)C/C1=C\c1ccc([N+](=O)[O-])cc1`, the “Selectivity Index” value is 19 in [1], 6.2 in series [3] and 6.5 in [9]. The CC50 in series [2] turned out to be 8 µM; in series [4] it was 0.86 µM; in series [5], 0.29 µM; in [6], 0.9 µM; in series [7], 3.9 µM; in series [8], 4.9 µM.
For `N[C@@H](Cc1ccc(N(CCCl)CCCl)cc1)C(=O)O`, the “Selectivity Index” value is greater than 33 in [1], greater than 2.5 in [3] and greater than 5.7 in [9]. In addition, the CC50 in series [2], in [7] and in [8] was greater than 200 µM each time.
Regarding `Cc1ccc(/C=C2\CN(C(=O)c3ccc(OCCN4CCCCC4)cc3)C/C(=C\c3ccc(C)cc3)C2=O)cc1.Cl`, the entries for the “Selectivity Index” value in series [1], in series [3] and in [9] were 3.8, 2.2 and 3, respectively. The CC50 in [2] stood at 6 µM; in series [4], 2.9 µM; in [5], 2.3 µM; in series [6] it was 4.1 µM; in series [7], 15 µM; in series [8] it was 5.5 µM.
As to `CCN(CC)CCOc1ccc(C(=O)N2C/C(=C\c3ccc(Cl)cc3)C(=O)/C(=C/c3ccc(Cl)cc3)C2)cc1.Cl`, the “Selectivity Index” value was greater than 7.5 in [1], greater than 10 in [3] and greater than 2.1 in [9]. Further, the results for the CC50 in series [2], in series [7] and in [8] were 230 µM, greater than 400 µM and greater than 400 µM, respectively.
`Cl.O=C1/C(=C/c2ccccc2)CN(C(=O)c2ccc(OCCN3CCCCC3)cc2)C/C1=C\c1ccccc1`: the entries for the “Selectivity Index” value in series [1], in series [3] and in series [9] were 5.7, 3.2 and 2.7, respectively. The CC50 worked out at 4.6 µM in series [2]; 3 µM in series [4]; 1.4 µM in series [5]; 2.5 µM in series [6]; 12 µM in [7]; 7.4 µM in series [8].
As for `Cl.O=C1/C(=C/c2ccc([N+](=O)[O-])cc2)CN(C(=O)c2ccc(OCCN3CCOCC3)cc2)C/C1=C\c1ccc([N+](=O)[O-])cc1`, the figures for the “Selectivity Index” value in series [1], in series [3] and in series [9] were 28, 13 and 13, respectively. In addition, the CC50 in series [2] was 12 µM; in [4] it was 0.76 µM; in series [5], 0.35 µM; in series [6] it was 0.74 µM; in [7] it was 8.2 µM; in series [8], 9.3 µM.
Take `CN(C)CCOc1ccc(C(=O)N2C/C(=C\c3ccc([N+](=O)[O-])cc3)C(=O)/C(=C/c3ccc([N+](=O)[O-])cc3)C2)cc1.Cl`: the figures for the “Selectivity Index” value in series [1], in series [3] and in series [9] were 19, 8.5 and 6.5, respectively. Besides, the CC50 was determined as 7 µM in [2]; 0.93 µM in [4]; 0.31 µM in series [5]; 0.71 µM in series [6]; 5.2 µM in [7]; 5.9 µM in series [8].
As for `CN(C)CCOc1ccc(C(=O)N2C/C(=C\c3ccc(Cl)cc3)C(=O)/C(=C/c3ccc(Cl)cc3)C2)cc1.Cl`, the “Selectivity Index” value in [1] came to 7.5; in series [3], 7.1; in [9], 5.6. Further, the CC50 was 23 µM in series [2]; 2.3 µM in series [4]; 1.7 µM in series [5]; 1.8 µM in [6]; 11 µM in series [7]; 4.3 µM in [8].
For the compound `CC[N+](C)(CC)CCOc1ccc(C(=O)N2C/C(=C\c3ccc(C)cc3)C(=O)/C(=C/c3ccc(C)cc3)C2)cc1.[I-]`, the entries for the “Selectivity Index” value in series [1], in series [3] and in series [9] were 1.5, 1.4 and 1.4, respectively. Also, the CC50 in series [2] stood at 34 µM; in series [4], 17 µM; in series [5], 16 µM; in series [6], 17 µM; in series [7], 29 µM; in [8] it was 8.3 µM.
Take `Cc1ccc(/C=C2\CN(C(=O)c3ccc(OCCN4CCOCC4)cc3)C/C(=C\c3ccc(C)cc3)C2=O)cc1.Cl`: the “Selectivity Index” value is reported as 20 in series [1], 12 in [3] and 15 in series [9]. The CC50 in [2] amounted to 10 µM; in series [4] it was 1.6 µM; in series [5], 1.2 µM; in [6], 2 µM; in [7], 49 µM; in series [8] it was 12 µM.
With `CN(C)CCOc1ccc(C(=O)N2C/C(=C\c3ccccc3)C(=O)/C(=C/c3ccccc3)C2)cc1.Cl`, the “Selectivity Index” value in series [1] is 8.5; in [3], 4.1; in series [9], 2.2. Also, the CC50 in [2] came to 3.6 µM; in series [4], 3.8 µM; in series [5] it was 1 µM; in [6], 2.1 µM; in [7] it was 13 µM; in series [8] it was 8.9 µM.
`CCN(CC)CCOc1ccc(C(=O)N2C/C(=C\c3ccccc3)C(=O)/C(=C/c3ccccc3)C2)cc1.Cl`: the “Selectivity Index” value was found to be 12 in series [1], 3.7 in [3] and 2.4 in series [9]. Besides, the CC50 in series [2] is 4.2 µM; in [4], 3.1 µM; in series [5] it was 0.61 µM; in [6], 2 µM; in [7] it was 12 µM; in [8] it was 6 µM.
In the case of `Cl.O=C1/C(=C/c2ccc(Cl)cc2)CN(C(=O)c2ccc(OCCN3CCOCC3)cc2)C/C1=C\c1ccc(Cl)cc1`, the Selectivity Index in [1] was greater than 11; in series [3], greater than 22; in series [9], greater than 5.5. The CC50 was 400 µM in series [2]; 71 µM in series [4]; 36 µM in series [5]; 18 µM in [6]; greater than 400 µM in series [7]; 360 µM in series [8].
